GalR3 antagonist = antagonists of human GalR3. inhibition, % at 3 µM. AID 651719. HEK293 GalR3-CNG cAMP membrane potential fluorescence; galR3 body fused to GalR1 C-terminus. actives 0.44% (n = 360,000);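 active means inhibition above the screen-wide average plus 3 SD, cut at about 13% in these data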;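 further: forskolin and galanin both at EC90 stimulate the cells; cAMP rise reported by CNG channel membrane potential dye signal; 0% = forskolin plus galanin with DMSO and 100% = forskolin alone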
NR2E3 ag-1 = human photoreceptor-specific nuclear receptor agonism; CHO-S Gal4-NCOR/VP16-NR2E3 two-hybrid, luciferase; actives 0.35% (n = 360,000); inhibition of corepressor binding, % at 3.98 µM; Q9Y5X4;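 active means inhibition above the mean of all tested compounds plus 3 SD, cut at about 70% in these data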;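 further: 0% = DMSO with NR2E3 transfected cells and 100% = cells lacking NR2E3 construct; higher means lower luciferase signal from less NR2E3 corepressor binding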
COUP-TFII inh = inhibitors of human COUP-TFII (NR2F2); P24468; inhibition, % at 8.6 µM; AID 686940; actives 0.7% (n = 370,000); HEK293T NGFI-A luciferase reporter, luminescence;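 active means inhibition above a per-plate cutoff, mean inhibition of test wells between control levels plus 3 SD, cut at about 38% in these data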;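 further: cells cotransfected with COUP-TFII expression vector driving the NGFI-A reporter; 0% = median of COUP-TF2 test wells and 100% = reporter-only cells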
Target sequence (P24468 whole entry, looked up): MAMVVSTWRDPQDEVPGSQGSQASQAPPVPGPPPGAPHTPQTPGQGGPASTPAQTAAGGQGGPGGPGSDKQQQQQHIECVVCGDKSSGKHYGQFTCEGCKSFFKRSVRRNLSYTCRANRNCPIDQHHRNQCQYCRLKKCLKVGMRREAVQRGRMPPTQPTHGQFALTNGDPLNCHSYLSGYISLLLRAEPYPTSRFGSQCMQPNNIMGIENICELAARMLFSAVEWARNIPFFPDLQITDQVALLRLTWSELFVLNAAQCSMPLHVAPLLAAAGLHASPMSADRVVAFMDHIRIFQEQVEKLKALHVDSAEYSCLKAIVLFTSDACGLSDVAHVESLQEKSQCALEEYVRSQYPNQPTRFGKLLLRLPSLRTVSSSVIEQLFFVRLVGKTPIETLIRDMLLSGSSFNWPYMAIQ
NR2E3 ag-2 = agonists of human nuclear receptor NR2E3; Q9Y5X4; GST-NR2E3/biotin-RetCOR TR-FRET, 1536-well; inhibition of corepressor binding, % at 4.78 µM; actives 0.12% (n = 320,000); AID 2300;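 active means percent inhibition above the cutoff of mean plus 3 SD of all tested compounds, set per screening campaign, cut at about 20% in these data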;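 further: 0% = DMSO wells and 100% = biotin wells as full block of FRET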
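Material: NR2E3–RetCOR corepressor complex / Incubation: Compound–protein incubation for 5 h at 4 °C / Dosing: compound at 4.8 µM, single dose / Detection: time-resolved FRET / Benchmarks: high control biotin, low control 0.6% DMSO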
CHT PAM = allosterically activates the human high affinity choline transporter | Q9GZV3 | CHT-expressing cells, membrane potential dye, choline EC20; active compounds read high; LV-AA mutant CHT in HEK293 cells | B-score at 10 µM | actives 0.49% (n = 310,000) | AID 488977;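 active means initial fluorescence not abnormally high and integrated response B-score, plate-corrected, over 3 SD above library mean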
CHT inh = inhibits the human high affinity choline transporter; Q9GZV3; CHT-expressing cells, membrane potential dye, choline response; active compounds read low; B-score at 10 µM; actives 0.86% (n = 310,000); AID 488975;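 active means B-score over 3 SD under the library average, and starting fluorescence ratio not unusually high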;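 further: choline stimulus applied at its EC90 after an EC20 pre-addition; B-score computed on integrated fluorescence ratio after choline addition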
The depositor's hits bear a star; i = inactive; . = no result shown. Sampled rows, rich in hits. Any-hit rate of the full collection: about 2.3%.

SMILES	GalR3 antagonist	NR2E3 ag-1	COUP-TFII inh	NR2E3 ag-2	CHT PAM	CHT inh
N/C(=N\OC(=O)c1ccc(=O)n(Cc2ccccc2)c1)c1ccccn1	-1	-9	-10	-5	i	i
N#Cc1cc2[nH]c3ccccc3c2[n+](-c2ccc([N+](=O)[O-])cc2)c1N	-9	16	6	-4	8.8*	i
C(=C\c1ccccc1)/CN1CCN(c2ncnc3c2oc2ccccc23)CC1	-5	98*	29	1	i	i
Clc1ccc(-c2cn(-c3ccc(Cl)cc3)c3[n+]2CCCCC3)cc1	-7	-12	6	2	i	i
Nc1nc(Nc2ccc(Cl)cc2)nc2ccccc12	-6	-95	-31	0	i	-8.3*
Cc1nn(-c2ccccc2)c(C)c1/C=N/n1c(-c2ccncc2)n[nH]c1=S	-2	-8	5	1	i	i
CC[C@H](C)C1OC(=O)[C@@H](C)[C@@H](CC)NC(=O)[C@H](C)N(C)C(=O)C(C)(C)C(=O)C(C)NC(=O)[C@H](Cc2ccc(OC)cc2)N(C)C(=O)[C@H](C(C)C)N(C)C(=O)CNC(=O)[C@H](CC(C)C)N(C)C(=O)CNC1=O (stereo not given in full)	.	81*	.	.	.	.
OCC1OC(n2cnc3c(NCc4ccco4)ncnc32)C(O)C1O (stereo not given)	86*	40	-5	.	.	.
Cc1ccc(-c2c(NC(=O)c3cccc(C)c3)nc3ncccn23)cc1	.	.	3	.	.	.
O=C(CSc1nc2sc3c(c2c(=O)n1-c1ccc(Cl)cc1)CCC3)Nc1ccc(C(=O)O)cc1	.	.	24	.	.	.
CC(C)C[C@H]1COc2cccc(F)c2S(=O)(=O)N1Cc1cn(Cc2ccc(Cl)cc2)nn1	.	.	2	.	.	.
COc1ccc(C=NNC(=S)NN=Cc2ccc(OC)c(OC)c2)cc1OC	16*	-3	-23	.	.	.
OCCOCCn1c(-c2ccccc2)nc(=S)c2c1CCCC2	2	-14	1	-4	6.4*	i
COC(=O)/C(=C/c1c[nH]c2ccccc12)NC(C)=O	-6	-13	1	2	i	i
O=C(NCCc1ccccc1)OCc1cn(-c2c(F)cccc2F)nn1	.	.	-4	.	.	.
COc1ccc(C(C(=O)N(C)C2CCCC2)N(Cc2ccc(F)cc2)C(=O)c2cc(C)on2)cc1OC (stereo not given)	.	.	4	.	.	.
CCN(CC)CCSc1nc2ccccc2c(=S)n1-c1ccccc1	-13	.	-3	2	6.6*	i
Cc1sc(NC(=O)c2ccco2)c(C(c2cccnc2)N2CCN(CCO)CC2)c1C (stereo not given)	-7	-23	7	0	i	i
COc1cc2c(cc1OC)C(c1ccc(-c3ccccc3Cl)o1)=NCC2	-7	-18	21	3	6.6*	i
CCOC(=O)C1(C(=O)OCC)Cc2c([nH]c3ccccc23)[C@]2(N1)C(=O)N(C)c1ccc(Br)cc12	.	.	1	.	.	.
O=C(Nc1ccc(F)cc1)Nc1c(-c2ccc(F)cc2)nc2ncccn12	.	.	-8	.	.	.
N#Cc1c(NC(=O)c2ccccc2Cl)n(Cc2ccccc2)c2nc3ccccc3nc12	-2	87*	25	3	i	i
CCCN1C(=O)c2ccccc2NC1c1ccc(Cl)c(Cl)c1 (stereo not given)	-11	18	0	-2	7.3*	i
CC(C)c1cc(C(C)C)c(S(=O)(=O)N2CCC(c3cn4ccccc4n3)CC2)c(C(C)C)c1	.	.	18	.	.	.
On1c2c(c3c4nonc4ccc31)CCCC2	.	.	.	-1	i	-11*
SMILES	GalR3 antagonist	NR2E3 ag-1	COUP-TFII inh	NR2E3 ag-2	CHT PAM	CHT inh
O=C1/C(=C/c2cccnc2)CCC/C1=C\c1cccnc1	-3	.	91*	-2	i	i
CCOc1cc(/C=N/NC(N)=O)cc(Br)c1OCC(=O)Nc1cccc2ccccc12	44*	-35	-14	4	i	i
O=S(=O)(NC1CCCCC1N1CCCCC1)c1ccccc1 (stereo not given)	-12	-30	1	3	i	i
Cc1ccc(N2C(=O)c3cccc4c(N)ccc(c34)C2=O)c2cccnc12	19*	-23	-43	-1	i	i
COc1cc(/C=C2\S/C(=N/S(=O)(=O)c3ccc(C)cc3)NC2=O)c([N+](=O)[O-])cc1OC	-4	37	-16	-2	i	-7.4*
CC(C)NS(=O)(=O)c1cccc2nsnc12	14*	17	-7	-1	i	i
CCOc1ccc(-n2c(COc3ccc(C)cc3)nnc2SCC(=O)Nc2ccc(F)c(F)c2)cc1	.	.	26	.	.	.
COc1ccc2c(c1)cc1n2CCN2CCCN=C12	-1	-15	16	-3	i	-6.2*
CC(C)[C@H](NC(=O)[C@@H]1CCCN1)C(=O)N1CCC2CCN(S(=O)(=O)c3ccccc3)CC21 (stereo not given in full)	.	.	7	.	.	.
CCOC(=O)N1CCN(C(=S)Nc2ccc3nc(N4CCN(CC)CC4)cc(C)c3c2)CC1	1	-36	-3	-2	i	-8.3*
COc1ccc(Cn2ccc3ccc(-c4ccc5ccn(C(=O)c6cccc(OC)c6)c5c4)cc32)cc1	.	.	-27	.	.	.
CCCCc1cccc2[nH]cc(C)c12	.	.	3	.	.	.
C[C@@H](CO)NC(=O)[C@H]1O[C@@H](n2cnc3c(N)ncnc32)[C@H](O)[C@@H]1O	.	35	.	.	.	.
CCOC(=O)[C@]12CCCCC/C=C\1N(Cc1ccc(OC)cc1)C(=O)[C@H]2CC(=O)N1CCC(c2ccccc2)CC1	.	.	13	.	.	.
Cc1cccc(C)c1OCC(O)CN1CCC(CN2C(=O)c3cccc4cccc(c34)C2=O)CC1 (stereo not given)	-4	-14	0	5	i	-6.3*
CC(C)OCCCn1c(=N)c(C(N)=S)cc2c(=O)n3ccccc3nc21	-5	-11	15	4	6.6*	i
COc1ccccc1NC(=O)c1nnn(Cc2ccccc2)c1NC(=O)C(F)(F)F	-2	13	-21	3	i	i
CC(C)n1c(=NC(=O)c2ccco2)c(C#N)cc2c(=O)n3ccccc3cc21	-3	-2	-4	1	7.2*	i
Clc1ccc([C@H]2OC[C@@]3(CNC4CCCCC4)CS[C@H](c4ccc(Cl)cc4)N23)cc1	.	.	-15	.	.	.

Source: PubChem BioAssay (several laboratories)
